Only some compounds are listed: those with a hit (about 2.9% of all), similar ones and a draw of the others.
Runt-SMMHC FRET: inhibitors of human RUNX1 Runt domain binding to CBFb-SMMHC | Q01196+Q13951 | Cerulean-Runt/Venus-CBFb-SMMHC FRET ratio 530/480, 1 h | inhibition, % at 20 µM | hit rate 0.74% among 220,000;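 active = mean inhibition across duplicate retests at 20 µM reaching about 50%, limit read from the data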;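 note: 0% = DMSO wells and 100% = wells with excess untagged CBFb-SMMHC; inhibitors lower the FRET ratio by blocking Runt binding to CBFb-SMMHC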
AI-2 QS mod: modulates the Vibrio harveyi AI-2 quorum sensing system; Vibrio harveyi JMH597 AI-2 luminescence/OD600 ratio, 9 h; active compounds read low; strain lacks LuxN and CqsS sensors; 0 = neutral-control median; activity change, % at 7.5 µM; hit rate 0.4% among 300,000; AID 2094; in the data active = activity change below about -75%, passing the limit was not always enough;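 note: luminescence divided by OD600 gain over 9 h not by final OD600 alone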
Runt-CBFb FRET: inhibitors of human RUNX1 Runt domain binding to CBFb. Cerulean-Runt/Venus-CBFb FRET ratio 530/480, 1 h. Q01196+Q13951. inhibition, % at 20 µM. AID 1496. hit rate 0.46% among 220,000;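 active = inhibition over about 50% at 20 µM in the single-dose screen, limit read from the data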;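 note: 0% = DMSO wells and 100% = excess unlabeled CBFb competitor control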
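Doses: 20 µM compound in 1% DMSO | Material: Cerulean-labeled Runt domain protein | Amount: Each fluorescent fusion protein 100 nM | Schedule: Two 1 h room-temperature incubations shielded from light | Measured by: FRET fluorescence | Evaluation: Loss of energy transfer signal | Controls: Unlabeled CBFb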
RanGTP-Imp inh: disruptors of Ran-importin-beta complex formation – biochemical, FRET, CFP-Ran, YFP-importin-beta, homogeneous, primary screen; cell-free CFP-Ran/YFP-importin-beta FRET ratio; inhibition, % (no concentration beside the values); hit rate 1.1% among 300,000; AID 2216;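 active = more than half of the replicate wells show a fall in the fluorescence ratio signal beyond about 16%, limit read from the data, passing the limit was not always enough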;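 note: 0% = DMSO wells and 100% = Ran loaded with GDP instead of GTP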
Wee1 degr inh: inhibitors of human Wee1 degradation; HeLa Luc-Wee1K328M stability, luciferase luminescence; 100% = proteasome inhibitor MG132 effect; reporter increase, % at 5 µM; hit rate 1.2% among 220,000;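 active = activation above the mean of all tested compounds plus 3 SD, set per screening run, cut at about 8.8% in these data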;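 note: cells exposed to compound for 20 h before luminescence read; 0% = DMSO alone and 100% = MG132 at 30 µM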
proKLK7 act: activators of human kallikrein-7 zymogen. purified proKLK7, EDANS-DABCYL substrate fluorescence; 100% is mature enzyme control, 0% vehicle. activation, % at 7 µM. P49862. AID 652039. hit rate 0.9% among 370,000;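 active = activation above the mean of all tested compounds plus 3 SD, computed per campaign excluding outliers beyond control limits, cut at about 13% in these data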
Target sequence (P49862 whole entry, looked up): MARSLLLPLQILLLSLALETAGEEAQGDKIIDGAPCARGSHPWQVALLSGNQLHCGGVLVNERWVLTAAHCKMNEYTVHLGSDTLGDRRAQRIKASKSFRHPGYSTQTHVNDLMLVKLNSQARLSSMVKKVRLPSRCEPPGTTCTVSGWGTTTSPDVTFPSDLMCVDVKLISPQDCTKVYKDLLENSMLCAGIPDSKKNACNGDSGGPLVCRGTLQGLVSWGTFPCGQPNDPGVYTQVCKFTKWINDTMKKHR
The depositor's hits bear a star; ? = inconclusive; · = no result given.

SMILES | Runt-SMMHC FRET | AI-2 QS mod | Runt-CBFb FRET | RanGTP-Imp inh | Wee1 degr inh | proKLK7 act
C=CCSc1nc(N)c2c3c(sc2n1)CN(C)CC3 | · | 2 | · | 19* | · | 0
Cc1ccc2cc3c(NC(=O)C4CCCO4)nn(CC(C)C)c3nc2c1 (configuration not stated) | 32 | 12 | 21 | 31* | 1 | 7
O=C1C=C(Nc2cccc(O)c2)CC(c2ccco2)C1 (configuration not stated) | -8 | 23 | 1 | 64* | 3 | -6
O=c1[nH]c(CSc2nc(-c3ccc(F)cc3)cs2)nc2ccccc12 | 0 | 7 | -1 | -2 | -3 | 1
COc1ccc(-c2csc(NC(=O)C3CCCCN3S(=O)(=O)c3ccccc3)n2)cc1 (configuration not stated) | 0 | 6 | 1 | 4 | 10* | 0
CC1CC(C)CN(CCCNC(=O)CN2C(=O)CSc3ccc(S(=O)(=O)N4CCCCC4)cc32)C1 (configuration not stated) | · | 8 | · | ? | · | 0
O=C(Nc1ccccc1Br)c1cccc2ccccc12 | · | 14 | · | 1 | · | 0
CC(C)c1c(C(=O)N/N=C/c2ccc(OCc3ccc(F)cc3)cc2)nnn1-c1nonc1N | · | 7 | · | -1 | · | 0
O=C(NNC(=O)c1ccccc1OCc1ccc(F)cc1)c1ccccc1O | · | 25 | · | 3 | · | 0
COc1ccc(-n2cccc2/C=C2/NC(=O)N(c3cccc(Cl)c3)C2=O)cc1 | 0 | 34 | 12 | 7 | 8.9* | -10
Fc1ccccc1NC(=S)NCc1ccc2c(c1)OCO2 | -5 | -5 | -2 | ? | 1 | -1
O=C(Cc1ccc(F)cc1)NCC1CCCO1 (configuration not stated) | · | 27 | · | ? | 0 | 0
N#CC1=C(N)N2C(=C(C#N)C1c1ccc(Br)cc1)Nc1ccccc12 (configuration not stated) | 60* | 0 | 19 | 23* | 5 | 1
Cc1ccc2nc(N3CCC(C(=O)O)CC3)nc(-c3ccccc3)c2c1 | 65 | 1 | 15 | 3 | 0 | 6
CC(=Nc1ccc(Br)cc1)c1sc2ccccc2c1O | 81 | 11 | 9 | 49* | 5 | 0
Cc1ccc(S(=O)(=O)NC(=O)C2(C)CCN2C(=O)c2ccccc2CCc2ccccc2)nc1 (configuration not stated) | · | · | · | · | · | 0
COC(=O)[C@]12C[C@H](CC(=O)N3CCN(C(=O)c4ccco4)CC3)C(=O)N(CCC3=CCCCC3)C1=C[C@H](C(C)C)O[C@@H]2C1CC1 | · | · | · | · | · | 1
COC(=O)c1nc2nc(C)cc(C(F)(F)F)n2n1 | -2 | 25 | 1 | 1 | 1 | 0
CC(C)N1CCc2c(sc(NC(=O)c3ccc(C(=O)c4ccccc4)cc3)c2C(N)=O)C1 | · | 25 | · | 64* | · | 1
COc1ccc(NC(=O)CSc2nnc(Cc3ccccc3)c(=O)n2N)c(OC)c1 | · | 32 | · | 0 | · | -1
O=C(CN1CCCCCC1)N/N=C/c1ccc2ccccc2c1 | · | 26 | · | 0 | · | -1
CCN1C(=NCCc2cccs2)N[C@@H](c2cccs2)C(C(=O)OC)=C1C | · | 12 | · | 31* | · | ·
CCN(CCS(=O)(=O)c1ccc(Cl)cc1)Cc1nc2ccccc2c(=O)[nH]1 | · | · | · | · | · | 0
CCCC(=O)Nc1nn(C)c2nc3ccc(C)cc3cc12 | · | -3 | · | ? | · | 0
COCCNc1oc(/C=C/c2cccc(OC)c2)nc1S(=O)(=O)c1ccccc1 | · | · | · | · | · | -6
SMILES | Runt-SMMHC FRET | AI-2 QS mod | Runt-CBFb FRET | RanGTP-Imp inh | Wee1 degr inh | proKLK7 act
CC(C)(C)OC(=O)NCC(=O)Oc1cc2oc(=O)cc(-c3ccccc3)c2cc1Cl | 81* | 28 | 3 | 0 | -1 | 16*
Cc1ccc(S(=O)(=O)N2CCN(C(=O)CN3C(=O)c4ccc([N+](=O)[O-])cc4C3=O)CC2)c(C)c1 | · | 5 | · | 2 | · | 0
CC(C)(C)C(=O)c1c(N)[nH]c(C(=O)c2ccccc2)c1-c1ccccc1Br | · | · | · | · | · | 0
Cc1cccc(/C(N)=N/OC(=O)COc2ccccc2Cl)c1 | -2 | · | 3 | · | 12* | 0
CCN(CC)S(=O)(=O)c1cccc(C(=O)N/N=C2\CC(=O)CC(C)(C)C2)c1 | -18 | 37 | -6 | -4 | 9.5* | -3
CCC(=O)NC1=C(Cl)C(=O)C(NC(=O)CC)=C(Cl)C1=O | 95* | · | 17 | · | 2 | 0
COCCN1C=C(C(=O)OC)C(c2ccc3c(c2)OCO3)C(C(=O)OC)=C1 | 24 | 28 | 9 | -1 | 7 | -1
COCCn1c(N)c(C(=O)Nc2sc3c(c2C(=O)OC)CCCC3)c2nc3ccccc3nc21 | 32 | 24 | 87* | 1 | -2 | 1
CC1CCN(c2ncnc3c2cnn3-c2ccccc2)CC1 | -3 | 21 | 2 | 3 | 11* | 0
CCSc1sccc1C1C(C#N)=C(N)N(c2cccnc2)C2=C1C(=O)CCC2 (configuration not stated) | 66* | -2 | 45 | ? | 2 | 1
CC(C)OC(=O)c1c2nc3ccccc3nc2n2c1[nH]c(=O)c1ccccc12 | 62* | 25 | 17 | 11 | -2 | ·
Cc1ccccc1NC(=O)C1CCN(S(=O)(=O)c2cccc3nonc23)CC1 | · | 18 | · | 4 | · | -1
CCSc1ccc(-c2nn(-c3ccccc3)cc2/C=C(/C#N)C(=O)NC)cc1 | 60* | · | 8 | · | -2 | 0
Cc1cc(C)c2c(N)c(C(=O)c3ccccc3)sc2n1 | 4 | 27 | -2 | 2 | 11* | 0
CCOc1c(N2CC(C)OC(C)C2)c(=O)c1=O (configuration not stated) | -1 | 5 | 2 | 5 | 9.4* | 0
COC(=O)CNC(=O)COC(=O)/C=C/c1ccc2ccccc2n1 | -2 | 17 | 2 | 27* | 1 | -2
O=C(Cn1c2ccccc2c(=O)c2ccccc21)Nc1cccc(F)c1 | 63* | 18 | 76* | 60* | -5 | 4

Bioassay records deposited in PubChem by several laboratories.
